ChEMBL document CHEMBL2150980 (Eur J Med Chem, 2012)

Key:
[1] = molecular target: T1, Adrenergic receptor alpha-2 (Rattus norvegicus, UniProt P22086+P19328+P22909); test: Antagonist activity at alpha2 adrenoceptor in Sprague-Dawley rat prostatic vas deferens assessed as suppression of clonidine-mediated inhibition of twitch response after 30 mins; format: functional, tissue-based
T1 sequence (P22086 whole entry): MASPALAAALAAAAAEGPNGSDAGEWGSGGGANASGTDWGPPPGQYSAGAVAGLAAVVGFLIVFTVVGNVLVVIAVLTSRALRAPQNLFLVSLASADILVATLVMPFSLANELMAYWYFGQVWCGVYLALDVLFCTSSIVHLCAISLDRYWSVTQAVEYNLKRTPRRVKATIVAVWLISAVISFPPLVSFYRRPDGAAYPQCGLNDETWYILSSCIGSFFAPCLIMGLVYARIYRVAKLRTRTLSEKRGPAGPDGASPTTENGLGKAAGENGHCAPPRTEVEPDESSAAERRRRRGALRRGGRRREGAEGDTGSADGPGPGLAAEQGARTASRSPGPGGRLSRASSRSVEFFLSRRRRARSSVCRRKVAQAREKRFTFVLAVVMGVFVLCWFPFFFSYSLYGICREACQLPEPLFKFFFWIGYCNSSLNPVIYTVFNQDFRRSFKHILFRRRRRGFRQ
T1 sequence (P19328 whole entry): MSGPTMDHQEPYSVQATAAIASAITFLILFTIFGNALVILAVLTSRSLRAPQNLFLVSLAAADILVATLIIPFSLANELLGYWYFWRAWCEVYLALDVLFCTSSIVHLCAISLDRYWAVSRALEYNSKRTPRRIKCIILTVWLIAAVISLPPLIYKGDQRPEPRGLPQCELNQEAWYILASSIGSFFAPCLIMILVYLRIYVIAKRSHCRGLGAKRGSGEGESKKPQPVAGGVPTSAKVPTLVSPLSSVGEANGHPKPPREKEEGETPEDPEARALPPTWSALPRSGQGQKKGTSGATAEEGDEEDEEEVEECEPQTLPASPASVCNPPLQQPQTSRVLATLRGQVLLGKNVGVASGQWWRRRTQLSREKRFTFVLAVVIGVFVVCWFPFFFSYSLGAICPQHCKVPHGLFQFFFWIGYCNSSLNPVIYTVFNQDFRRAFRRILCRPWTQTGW
T1 sequence (P22909 whole entry): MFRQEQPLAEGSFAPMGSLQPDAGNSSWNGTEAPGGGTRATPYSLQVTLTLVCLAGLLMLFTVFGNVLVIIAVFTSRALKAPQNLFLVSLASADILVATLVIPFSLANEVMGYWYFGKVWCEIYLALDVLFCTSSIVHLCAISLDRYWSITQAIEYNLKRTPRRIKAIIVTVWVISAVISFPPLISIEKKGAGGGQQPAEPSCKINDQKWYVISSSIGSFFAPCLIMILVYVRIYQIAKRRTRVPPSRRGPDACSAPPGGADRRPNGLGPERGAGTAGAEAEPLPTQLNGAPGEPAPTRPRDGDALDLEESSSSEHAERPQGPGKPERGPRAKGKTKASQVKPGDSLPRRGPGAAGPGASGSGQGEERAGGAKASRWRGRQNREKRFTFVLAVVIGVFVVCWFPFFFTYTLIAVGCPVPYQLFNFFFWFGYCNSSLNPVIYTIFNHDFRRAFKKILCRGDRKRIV
In short: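 Prostatic vas deferens segments (1.5–2 cm) in Krebs at 37 °C, field-stimulated at 0.1 Hz with 3 ms square pulses, 20–40 V. Equilibrated 1 h at 0.35 g resting tension.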

[2] = molecular target: T2, Alpha-1D adrenergic receptor (Rattus norvegicus, UniProt P23944); test: Antagonist activity at alpha1D adrenoceptor in Sprague-Dawley rat thoracic aorta assessed as inhibition of noradrenaline-induced contractions after 30 mins; format: functional, tissue-based; conditions: read-out: pA2 (converted)
T2 sequence (P23944 whole entry): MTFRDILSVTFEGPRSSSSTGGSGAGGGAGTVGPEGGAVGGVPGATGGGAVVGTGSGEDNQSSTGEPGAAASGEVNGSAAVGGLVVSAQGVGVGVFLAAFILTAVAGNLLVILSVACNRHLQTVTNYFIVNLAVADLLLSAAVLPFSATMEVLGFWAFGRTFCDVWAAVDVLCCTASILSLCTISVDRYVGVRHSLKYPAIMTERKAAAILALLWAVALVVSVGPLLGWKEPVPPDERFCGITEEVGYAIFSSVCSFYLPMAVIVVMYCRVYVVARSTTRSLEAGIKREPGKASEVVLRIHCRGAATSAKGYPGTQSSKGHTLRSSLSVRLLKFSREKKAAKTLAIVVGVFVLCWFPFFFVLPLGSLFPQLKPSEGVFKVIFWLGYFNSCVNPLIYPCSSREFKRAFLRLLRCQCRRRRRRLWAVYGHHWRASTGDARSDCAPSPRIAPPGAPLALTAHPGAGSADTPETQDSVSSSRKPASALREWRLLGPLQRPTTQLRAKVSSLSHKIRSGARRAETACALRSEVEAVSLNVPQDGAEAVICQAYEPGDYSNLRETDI

[3] = molecular target: T3, Alpha-1D adrenergic receptor (Homo sapiens, UniProt P25100); test: Displacement of [3H]prazosin from human cloned alpha1D adrenoceptor expressed in CHO cell membranes after 30 mins by liquid scintillation counter
T3 sequence (P25100 whole entry): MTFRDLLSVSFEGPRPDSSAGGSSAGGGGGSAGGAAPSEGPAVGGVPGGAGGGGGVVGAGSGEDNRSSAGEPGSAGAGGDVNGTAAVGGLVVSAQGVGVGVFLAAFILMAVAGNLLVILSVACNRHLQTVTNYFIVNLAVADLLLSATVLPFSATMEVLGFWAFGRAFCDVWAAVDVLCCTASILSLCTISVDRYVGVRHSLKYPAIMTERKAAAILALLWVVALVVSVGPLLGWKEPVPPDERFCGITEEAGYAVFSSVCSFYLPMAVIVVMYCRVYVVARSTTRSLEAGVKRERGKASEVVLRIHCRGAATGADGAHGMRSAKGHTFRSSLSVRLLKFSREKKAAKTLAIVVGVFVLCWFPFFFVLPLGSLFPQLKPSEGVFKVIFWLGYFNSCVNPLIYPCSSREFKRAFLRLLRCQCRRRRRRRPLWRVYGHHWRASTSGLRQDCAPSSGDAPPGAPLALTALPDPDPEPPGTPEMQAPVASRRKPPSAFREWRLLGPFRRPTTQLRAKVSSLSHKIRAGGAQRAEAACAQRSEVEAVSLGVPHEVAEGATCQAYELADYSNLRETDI

| SMILES | pA2 [1] | Kb [2] [nM] | Ki [3] [nM] |
| --- | --- | --- | --- |
| COc1cccc(OC)c1OCCNC[C@H]1COc2cccc(O)c2O1.Cl | < 5 | 51.3 | 8.91 |
| COc1cccc(OC)c1OCCNC[C@H]1COc2cccc(F)c2O1.Cl | 6.26 | 9.33 | 0.49 |
| COc1cccc(OC)c1OCCNC[C@H]1COc2cccc(OC)c2O1.Cl | 6.23 | 11.7 | 0.372 |
| COc1cccc(OC)c1OCCNC[C@H]1COc2cccc(Cl)c2O1.Cl | 6.02 | 3.02 | 0.708 |
| COc1cccc(OC)c1OCCNC[C@H]1COc2c(OC)cccc2O1.Cl | 5.67 | 5.75 | 79.4 |
